This note sets out measurements from ChEMBL document CHEMBL2439996, “Phenyl substituted 3-hydroxypyridin-2(1H)-ones: inhibitors of influenza A endonuclease” (Bioorg Med Chem, 2013).

The test system of one assay is HEK293. Kind of assay: Cytotoxicity against human HEK293 cells after 4 days by MTT assay. It is filed as cell-based. The following applies: HEK293, 96 h. The procedure, abridged:
(§1)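 MTT microtiter assay; cells kept at 37 °C, 5% CO2 in DMEM with regular passage. Wells seeded with 3,000 cells each, exposed continuously for four days to varying drug concentrations in triplicate, with a drug-free control. MTT read at end of day 4 to give IC50.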

In the next assay the test system is MDCK. Put plainly: Cytotoxicity against MDCK cells after 4 days by MTT assay. The following applies: Canis lupus familiaris, 96 h. In kind it is cell-based. The procedure, abridged: as §1
For orientation: Tetrazolium assays rely on reduction of a dye to a coloured formazan, in cell work by metabolically active cells.

A short description of assay [1]: Inhibition of endonuclease activity of Influenza A virus H1N1 RNA-dependent RNA polymerase expressed in Escherichia coli BL21 using 6FAM-TGGCAATATCAGCTCCACA-MGBNFQ as substrate after 5 to 240 mins by fluorescence assay. Put shortly: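 PA_N (pandemic H1N1 endonuclease, residues 1-204, His-tag removed, SEC-purified). Inhibitor serially diluted, DMSO at most 2.5% (v/v). Ex 488/em 518 read at 5, 120, 240 min at 37 °C. IC50 by nonlinear regression of fluorescence change, mean of triplicates ± SEM.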

SMILES strings stand for the structures. Some results are limits rather than exact numbers.

Regarding `O=c1[nH]ccc(-c2ccccc2)c1O`, the IC50 (usually the concentration at which inhibition is half-maximal) in the assay with HEK293 was over 100 µM; in the assay on MDCK, over 100 µM; in assay [1], 35 µM.

In the case of `O=c1[nH]c(-c2ccc(-c3nnn[nH]3)cc2)ccc1O`, the IC50 in the assay on HEK293 is at least 28 µM; in the assay on MDCK, over 100 µM; in assay [1] it was 0.085 µM.

With `O=c1[nH]cc(-c2ccc(-c3nnn[nH]3)cc2)cc1O`, the IC50 is 80 µM in the assay with HEK293, over 100 µM in the assay on MDCK and 0.368 µM in assay [1].

Consider `N#Cc1ccc(-c2ccc(O)c(=O)[nH]2)cc1`, for which the IC50 with HEK293 was at least 28 µM; with MDCK it was over 100 µM; in assay [1], 0.802 µM.

Regarding `N#Cc1ccc(-c2c[nH]c(=O)c(O)c2)cc1`, the results for the IC50 (in the assay with HEK293; in the assay with MDCK; in assay [1]) were over 100 µM, over 100 µM and 3.83 µM, respectively.

As to `O=c1[nH]c(-c2ccc(F)cc2)c(-c2ccc(F)cc2)cc1O`, the concentration for half-maximal inhibition (IC50) in the assay with HEK293 and in the assay on MDCK was over 100 µM throughout.

With `O=c1[nH]c(-c2ccccc2)ccc1O`, the figures for the IC50 (with HEK293; in the assay on MDCK; in assay [1]) were at least 28 µM, 60 µM and 0.87 µM, respectively.

As for `O=c1[nH]c(-c2ccc(-c3nnn[nH]3)cc2)c(-c2ccc(-c3nnn[nH]3)cc2)cc1O`, the results for the IC50 (in the assay with HEK293; in the assay with MDCK; in assay [1]) were over 100 µM, over 100 µM and 0.285 µM, respectively.

In the case of `O=c1[nH]cc(-c2ccccc2)cc1O`, the values for the IC50 (with HEK293; in the assay with MDCK; in assay [1]) were at least 28 µM, 80 µM and 2.1 µM, respectively.

Turning to `O=c1[nH]ccc(-c2ccc(F)cc2)c1O`, the IC50 in the assay on HEK293 is over 100 µM; in the assay on MDCK, over 100 µM; in assay [1], over 200 µM.

In the case of `O=c1[nH]c(-c2ccccc2)c(-c2ccccc2)cc1O`, the IC50 is at least 28 µM with HEK293, over 100 µM in the assay on MDCK and 0.047 µM in assay [1].

Take `O=c1[nH]c(-c2ccc(F)cc2)ccc1O`: the IC50 with HEK293 is over 100 µM; in the assay with MDCK, over 100 µM; in assay [1], 0.43 µM.

Take `O=c1[nH]cc(-c2ccc(F)cc2)cc1O`: the IC50 in the assay on HEK293 is over 100 µM; in the assay with MDCK, over 100 µM; in assay [1] it was 0.73 µM.

Take `N#Cc1ccc(-c2cc(O)c(=O)[nH]c2-c2ccc(C#N)cc2)cc1`: the results for the IC50 (with HEK293; with MDCK; in assay [1]) were at least 28 µM, 40 µM and 0.103 µM, respectively.
